In ChEMBL document CHEMBL1833943, “Synthesis and structure-activity relationships of varied ether linker analogues of the antitubercular drug (6S)-2-nitro-6-{[4-(trifluoromethoxy)benzyl]oxy}-6,7-dihydro-5h-imidazo[2,1-b][1,3]oxazine (PA-824)” (J Med Chem, 2011):
≈ marks a conversion by molar mass, not a printed value.

Key:
[1] = system: Mycobacterium tuberculosis; assay: Antituberculosis activity against Mycobacterium tuberculosis H37Rv under aerobic conditions by microplate alamar blue assay; format: functional
[2] = Aqueous solubility of the compound in water at pH 7 by HPLC analysis; format: physicochemical
Outline: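 Solubility measured in water at pH 7 and 20 °C, quantified by HPLC.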

[3] = system: Mycobacterium tuberculosis; assay: Antituberculosis activity against Mycobacterium tuberculosis H37Rv under anaerobic conditions by fluorescence based low-oxygen-recovery assay; format: functional
[4] = Metabolic stability in CD1 mouse liver microsomes at 1 uM measured as compound remaining after 1 hr by LC/MS/MS analysis; format: ADME, Microsome; conditions: read-out: Stability
[5] = Metabolic stability in human liver microsomes at 1 uM measured as compound remaining after 1 hr by LC/MS/MS analysis; format: ADME, Microsome; conditions: read-out: Stability
[6] = AUC (0 to infinity) in plasma of CD1 mouse at 40 mg/kg, po; format: ADME, organism-based; parameters: time infinity, dose 40 mg/kg, route oral
Outline: (§1)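 Mice given a single oral dose of 40 mg/kg; drug levels followed over time in plasma and lung tissue to derive half-life, Cmax and AUC for each matrix.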

[7] = system: Mycobacterium tuberculosis; assay: Antituberculosis activity against Mycobacterium tuberculosis H37Rv infected in BALB/c mouse acute infection model assessed as fold reduction in bacterial CFU in lungs at 100 mg/kg, po administered for 5 days a week for 3 weeks beginning on day 11 postinfection relative to PA-824; format: functional
Outline: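 Mice with acute M. tb infection dosed orally at 100 mg/kg daily, 5 days each week, standard 3 week assay. Lung CFUs counted. Value is the fold CFU decrease for the compound divided by the fold CFU decrease for the internal reference standard run in the same experiment.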

[8] = Ratio of AUC (0 to infinity) in lung of CD1 mouse to AUC (0 to infinity) in plasma of CD1 mouse at 40 mg/kg, po; format: ADME, organism-based; parameters: dose 40 mg/kg, route oral; conditions: read-out: Ratio AUC
[9] = Half life in plasma of CD1 mouse at 40 mg/kg, po; format: ADME, organism-based; parameters: dose 40 mg/kg, route oral
[10] = Cmax in lung of CD1 mouse at 40 mg/kg, po; format: ADME, organism-based; parameters: dose 40 mg/kg, route oral; outline: as §1
[11] = Half life in the lung of CD1 mouse at 40 mg/kg, po; format: ADME, organism-based; parameters: dose 40 mg/kg, route oral; outline: as §1
[12] = AUC (0 to infinity) in lung of CD1 mouse at 40 mg/kg, po; format: ADME, organism-based; parameters: time infinity, dose 40 mg/kg, route oral; outline: as §1
[13] = Cmax in plasma of CD1 mouse at 40 mg/kg, po; format: ADME, organism-based; parameters: dose 40 mg/kg, route oral; outline: as §1
[14] = Stability of the compound in antimycobacterial activity assay condition assessed as parent compound level; format: ADME

| Compound | MIC [1] | solubility [2] | MIC [3] | remaining at 1 h, 1 µM [4] | remaining at 1 h, 1 µM [5] | also measured |
| --- | --- | --- | --- | --- | --- | --- |
| O=[N+]([O-])c1cn2c(n1)OC[C@@H](OC/C=C/c1ccc(C(F)(F)F)nc1)C2 | 0.15 µM (≈ 0.0555 µg/mL) | 45 µg/mL (≈ 122 µM) | 21 µM (≈ 7.78 µg/mL) |  |  |  |
| O=[N+]([O-])c1cn2c(n1)OC[C@@H](OC/C=C/c1ccc(OC(F)(F)F)cc1)C2 | 0.05 µM (≈ 0.0193 µg/mL) | 1.5 µg/mL (≈ 3.89 µM) | 4.3 µM (≈ 1.66 µg/mL) | 71% | 99% |  |
| O=[N+]([O-])c1cn2c(n1)OC[C@@H](OCC#Cc1cccc(-c3ccc(OC(F)(F)F)cc3)c1)C2 | 0.11 µM (≈ 0.0505 µg/mL) | 0.27 µg/mL (≈ 0.588 µM) | 1.3 µM (≈ 0.597 µg/mL) | 89% | 94% | AUC(0-inf) [6]: 35.8 µg·h/mL; fold change (FC) [7]: 6.4; Kp [8]: 7.2; half-life [9]: 14.7 h; Cmax [10]: 12900 ng/mL; half-life [11]: 14.1 h; AUC(0-inf) [12]: 257 µg·h/mL; Cmax [13]: 1660 ng/mL |
| O=[N+]([O-])c1cn2c(n1)OC[C@@H](Oc1cc(-c3ccc(OC(F)(F)F)cc3)ncn1)C2 | 2.1 µM (≈ 0.889 µg/mL) | 0.88 µg/mL (≈ 2.08 µM) |  |  |  | Stability [14]: < 50% |
| O=[N+]([O-])c1cn2c(n1)OC[C@@H](OCCCC#Cc1ccc(C(F)(F)F)cn1)C2 | 0.19 µM (≈ 0.0753 µg/mL) | 28 µg/mL (≈ 70.6 µM) | 3.5 µM (≈ 1.39 µg/mL) |  |  |  |
| O=[N+]([O-])c1cn2c(n1)OC[C@@H](OCC#Cc1ccc(-c3ccc(C(F)(F)F)nc3)cc1)C2 | 0.15 µM (≈ 0.0667 µg/mL) |  | 1.2 µM (≈ 0.533 µg/mL) | 90% | 82% | fold change (FC) [7]: 0.01 |
| O=[N+]([O-])c1cn2c(n1)OC[C@@H](OCCOc1ccc(-c3ccc(OC(F)(F)F)cc3)cn1)C2 | 0.04 µM (≈ 0.0187 µg/mL) | 0.79 µg/mL (≈ 1.69 µM) | 2.5 µM (≈ 1.17 µg/mL) |  |  | Stability [14]: < 50% |
| O=[N+]([O-])c1cn2c(n1)OC[C@@H](OCC#Cc1ccc(-c3ccc(OC(F)(F)F)cc3)cn1)C2 | 0.025 µM (≈ 0.0115 µg/mL) | 0.05 µg/mL (≈ 0.109 µM) | 0.35 µM (≈ 0.161 µg/mL) | 86% | 89% | fold change (FC) [7]: 0.91 |
| O=[N+]([O-])c1cn2c(n1)OC[C@@H](OCCOc1ncc(-c3ccc(OC(F)(F)F)cc3)cn1)C2 | 0.13 µM (≈ 0.0608 µg/mL) | 21 µg/mL (≈ 44.9 µM) | 2.1 µM (≈ 0.981 µg/mL) |  |  |  |
| O=[N+]([O-])c1cn2c(n1)OC[C@@H](OCCOc1ccc(OCc3ccccc3)cc1)C2 | 0.085 µM (≈ 0.035 µg/mL) | 1.7 µg/mL (≈ 4.13 µM) | 5.5 µM (≈ 2.26 µg/mL) |  |  |  |
| O=[N+]([O-])c1cn2c(n1)OC[C@@H](OCCCc1ccc(C(F)(F)F)nc1)C2 | 0.51 µM (≈ 0.19 µg/mL) | 168 µg/mL (≈ 451 µM) | 12 µM (≈ 4.47 µg/mL) |  |  |  |
| O=[N+]([O-])c1cn2c(n1)OC[C@@H](OCCOc1ccc(-c3ccc(OC(F)(F)F)cc3)cc1)C2 | 0.055 µM (≈ 0.0256 µg/mL) | 0.68 µg/mL (≈ 1.46 µM) | 1.6 µM (≈ 0.745 µg/mL) | 70% | 90% | fold change (FC) [7]: 1.4 |
| O=[N+]([O-])c1cn2c(n1)OC[C@@H](OCC#Cc1ccc(OCc3ccccc3)cc1)C2 | 0.09 µM (≈ 0.0365 µg/mL) | 0.43 µg/mL (≈ 1.06 µM) | 3.5 µM (≈ 1.42 µg/mL) |  |  | Stability [14]: < 50% |
| O=[N+]([O-])c1cn2c(n1)OC[C@@H](OC/C=C/c1ccc(OCc3ccccc3)cc1)C2 | 0.16 µM (≈ 0.0652 µg/mL) | 0.06 µg/mL (≈ 0.147 µM) | 1.3 µM (≈ 0.53 µg/mL) |  |  | Stability [14]: < 50% |
| O=[N+]([O-])c1cn2c(n1)OC[C@@H](OCC#Cc1ccc(C(F)(F)F)nc1)C2 | 0.18 µM (≈ 0.0663 µg/mL) | 11 µg/mL (≈ 29.9 µM) | 8.9 µM (≈ 3.28 µg/mL) |  |  |  |
| O=[N+]([O-])c1cn2c(n1)OC[C@@H](OC/C=C/c1ccc(C(F)(F)F)cn1)C2 | 0.043 µM (≈ 0.0159 µg/mL) | 29 µg/mL (≈ 78.3 µM) | 3.8 µM (≈ 1.41 µg/mL) |  |  |  |
| O=[N+]([O-])c1cn2c(n1)OC[C@@H](OCCCc1ccc(OC(F)(F)F)cc1)C2 | 0.22 µM (≈ 0.0852 µg/mL) | 11 µg/mL (≈ 28.4 µM) | 3.2 µM (≈ 1.24 µg/mL) |  |  |  |
| O=[N+]([O-])c1cn2c(n1)OC[C@@H](OCCOc1ccc(OC(F)(F)F)cc1)C2 | 0.04 µM (≈ 0.0156 µg/mL) | 50 µg/mL (≈ 128 µM) | 5.1 µM (≈ 1.99 µg/mL) | 66% | 85% | fold change (FC) [7]: 1.3 |
| O=[N+]([O-])c1cn2c(n1)OC[C@@H](OCC#Cc1ccc(OC(F)(F)F)cc1)C2 | 0.12 µM (≈ 0.046 µg/mL) | 0.77 µg/mL (≈ 2.01 µM) | 3.4 µM (≈ 1.3 µg/mL) |  |  | Stability [14]: < 50% |
